Assay [1] concerns the target T1, Prostaglandin E synthase (Homo sapiens, UniProt O14684).
T1 sequence (O14684 whole entry): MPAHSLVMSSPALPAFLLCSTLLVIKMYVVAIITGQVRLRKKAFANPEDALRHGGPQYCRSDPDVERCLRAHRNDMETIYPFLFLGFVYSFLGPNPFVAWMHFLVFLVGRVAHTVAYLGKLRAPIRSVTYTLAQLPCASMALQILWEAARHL
Nature of the assay: Inhibition of full-length microsomal PGES-1 (unknown origin) expressed in Escherichia coli Rosetta(DE3) using PGH2 as substrate assessed as inhibition of PGH2 conversion to PGE2 incubated 15 mins prior to substrate addition measured after 1 min by EIA. In short, it runs like this:
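Reactions used 2.5 mM cofactor and 17 μM PGH2 for 1 min at 4 °C, then were stopped, and PGE2 was quantified by EIA. IC50 came from dose-response curves. Mean ± SEM, n = 3.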

Assay [2] addresses T1, Prostaglandin E synthase. Nature of the assay: Inhibition of PGES-1 in human whole blood assessed as LPS-induced PGE2 formation incubated for 15 mins prior to LPS addition measured after 24 hrs by EIA. In short, it runs like this: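 Fresh heparinized blood came from healthy volunteers free of NSAIDs for at least 14 days. It was preincubated 15 min at 37 °C with compound or DMSO vehicle. LPS (final 100 μg/mL) was then added for 24 h at 37 °C. Plasma was obtained by centrifugation at 4 °C, and PGE2 was read by EIA.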

Assay [3] deals with T2, Polyunsaturated fatty acid 5-lipoxygenase (Homo sapiens) (UniProt P09917).
T2 sequence (whole entry): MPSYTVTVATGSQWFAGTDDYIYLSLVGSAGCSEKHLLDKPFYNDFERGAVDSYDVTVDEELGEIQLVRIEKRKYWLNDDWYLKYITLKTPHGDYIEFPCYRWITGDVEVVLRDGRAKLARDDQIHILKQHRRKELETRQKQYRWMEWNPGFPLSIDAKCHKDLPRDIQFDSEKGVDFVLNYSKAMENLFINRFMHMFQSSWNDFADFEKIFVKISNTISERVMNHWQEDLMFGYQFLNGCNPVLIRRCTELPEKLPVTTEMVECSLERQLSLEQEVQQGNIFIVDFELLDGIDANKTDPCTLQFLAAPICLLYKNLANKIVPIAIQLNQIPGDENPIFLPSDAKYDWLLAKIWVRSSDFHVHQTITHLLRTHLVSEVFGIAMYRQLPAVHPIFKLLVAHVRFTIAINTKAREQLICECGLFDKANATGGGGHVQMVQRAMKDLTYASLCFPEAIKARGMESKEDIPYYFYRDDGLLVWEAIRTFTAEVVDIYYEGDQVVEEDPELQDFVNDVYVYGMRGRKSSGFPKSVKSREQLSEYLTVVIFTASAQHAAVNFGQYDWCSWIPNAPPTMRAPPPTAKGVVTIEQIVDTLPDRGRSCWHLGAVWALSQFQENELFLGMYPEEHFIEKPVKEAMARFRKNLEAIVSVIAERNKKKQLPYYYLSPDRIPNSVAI
Nature of the assay: Inhibition of 5-LOX-mediated LTB4 formation in human whole blood at 10 uM incubated for 20 mins prior to substrate addition measured after 0.5 hrs by EIA in presence of calcium ionophore A23187. The essentials:
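Human whole blood was stimulated with calcium ionophore A23187 (final 20 μg/mL) for 0.5 h at 37 °C to induce LTB4 formation. Compounds were tested at 10 μM.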

The target in assay [4] is T2, Polyunsaturated fatty acid 5-lipoxygenase (Homo sapiens). The assay is described as follows: Inhibition of 5-LOX (unknown origin) at 10 uM by human whole blood LTB4 assay.
The test system of assay [5] is Prostaglandin G/H synthase 2 (COX-2). The assay is described as follows: Inhibition of COX-2 (unknown origin)-mediated TMPD oxidation using PGG2 as substrate at 100 uM incubated 15 mins prior to substrate addition measured after 36 secs by spectrophotometric analysis. The following applies: Homo sapiens.
For assay [6], the system named is Prostaglandin G/H synthase 1 (COX-1). Nature of the assay: Inhibition of COX-1 (unknown origin)-mediated TMPD oxidation using PGG2 as substrate at 100 uM incubated 15 mins prior to substrate addition measured after 36 secs by spectrophotometric analysis. The conditions noted are these: Homo sapiens.

Each structure is given as a SMILES string. A value given as a limit tells only on which side of the number the result lay.

For the compound `Cc1ccc([N+](=O)[O-])cc1NC(=O)CSc1nnc(Cc2ccccc2)n1C`, the IC50 at Prostaglandin E synthase [1] was 800 nM.
`Cc1ccc([N+](=O)[O-])cc1NC(=O)CSc1nnc(CC(=O)Nc2ccccc2)n1C`: the 50% inhibitory concentration (IC50) at Prostaglandin E synthase [1] was 100 nM.
`CC1=NN(c2ccc(Cl)c(Cl)c2)C(=O)/C1=C/c1cc(Br)ccc1OCC(=O)O`: the IC50 turned out to be 18.5 µM at Prostaglandin E synthase [2] and 170 nM at Prostaglandin E synthase [1].
For the compound `C=CCn1c(SCC(=O)c2ccc3c(c2)Cc2ccccc2-3)nnc1-c1ccc(OC)cc1`, the IC50 on Prostaglandin E synthase [1] amounted to 910 nM.
For `CCn1c(CNC(=O)c2ccc(C)cc2)nnc1SCC(=O)Nc1cc([N+](=O)[O-])ccc1C`, at Prostaglandin E synthase [1], the IC50 turned out to be 54 nM.
Same read-out and setting: the same measure for `COc1ccc(C(=O)CSc2nnc(-c3ccco3)c(-c3ccco3)n2)cc1`: 5000 nM.
As for `CC(c1ccccc1)N1C(=O)c2ccc(C(=O)Nc3cc(Cl)ccc3C(=O)O)cc2C1=O` (stereo not given), the inhibition in assay [3] and in assay [4] was less than 1% throughout. Further, the figures for the IC50 on Prostaglandin E synthase [2] and at Prostaglandin E synthase [1] were 1.4 µM and 2 nM, respectively.
As for `CCn1c(CNc2ccc(C)cc2C)nnc1SCC(=O)Nc1ccc(C)cc1`, the IC50 on Prostaglandin E synthase [1] turned out to be 5100 nM.
Consider `Cc1ccc(C)c(NC(=O)CSc2nnc(CNc3c(C)cccc3C)n2-c2ccccc2)c1`, for which, at Prostaglandin E synthase [1], the IC50 was determined as 13600 nM.
On to `CCCCCCCCCSc1nnc(-c2ccc(OC)cc2)c(-c2ccc(OC)cc2)n1`, for which the concentration for half-maximal inhibition (IC50) at Prostaglandin E synthase [1] came to 32900 nM.
The same measure, in the same setting: for `Cc1ccc(-c2nnc(SCC(=O)c3c[nH]c4ccccc34)nc2-c2ccc(C)cc2)cc1` the value was 480 nM.
`Clc1ccc(/C=C/c2cc(-c3ccc(-c4ccccc4)cc3)nc3ccc4ccccc4c23)cc1`: the inhibition in assay [3] is less than 1%; in assay [4] it was 10%; in assay [5], 1.8%; in assay [6], less than 1%. Besides, the IC50 on Prostaglandin E synthase [2] was 8.5 µM; on Prostaglandin E synthase [1], 6.5 nM.
In the case of `COc1ccc(OC)c(NC(=O)CSc2nnc(CNc3c(C)cccc3C)n2C)c1`, the IC50 on Prostaglandin E synthase [1] was determined as 930 nM.
For the compound `O=C1COc2ccc(C(=O)CSc3nnc(-c4ccccc4)c(-c4ccccc4)n3)cc2N1`, the IC50 on Prostaglandin E synthase [1] was 290 nM.
Still for that read-out and setting: the same measure for `O=C(CSc1nnc(-c2ccccc2)c(-c2ccccc2)n1)c1c[nH]c2ccccc12`: 500 nM; for `O=C(CCCSc1nnc(-c2ccccc2)c(-c2ccccc2)n1)c1ccccc1`: 50800 nM.
Turning to `Cc1nc2sc3c(c2c(=O)n1/N=C/c1cc([N+](=O)[O-])cc([N+](=O)[O-])c1O)CCCC3`, the IC50 worked out at 130 µM at Prostaglandin E synthase [2] and 1800 nM on Prostaglandin E synthase [1].
On to `COc1cc(-c2cc(C(=O)O)c3c(ccc4ccccc43)n2)ccc1OCCCC#N`, for which the inhibition in assay [3] is less than 1%; in assay [4] it was less than 1%; in assay [5], 1%; in assay [6], 4.1%. The IC50 came out at 4.4 µM at Prostaglandin E synthase [2] and 1.1 nM at Prostaglandin E synthase [1].
`Cc1ccc([N+](=O)[O-])cc1NC(=O)CSc1nnc(-c2ccccc2C)n1C`: the concentration for half-maximal inhibition (IC50) on Prostaglandin E synthase [1] turned out to be 54500 nM.
On the same count and under the same terms, for `O=C(CSc1ncc(-c2ccccc2)nn1)c1ccccc1` the value was 32500 nM.
Regarding `Cc1ccc([N+](=O)[O-])cc1NC(=O)CSc1nnc(CNc2c(C)cccc2C)n1C`, the inhibition is less than 1% in assay [3], 8% in assay [4], less than 1% in assay [5] and less than 1% in assay [6]. For the same compound, the IC50 was 0.7 µM at Prostaglandin E synthase [2] and 9.3 nM on Prostaglandin E synthase [1].
Turning to `COc1ccc(C(=O)CSc2nnc(-c3ccc(OC)cc3)c(-c3ccc(OC)cc3)n2)cc1`, the IC50 at Prostaglandin E synthase [1] was determined as 1000 nM.
Regarding `Cn1c(=O)c(/C(=N/Nc2ccc([N+](=O)[O-])cc2[N+](=O)[O-])c2nnn[nH]2)c(O)c2ccccc21`, the concentration for half-maximal inhibition (IC50) is greater than 200 µM at Prostaglandin E synthase [2] and 1700 nM at Prostaglandin E synthase [1].
With `Cc1cccc(C)c1NCc1nnc(SCc2ccc(Cl)cc2)n1-c1ccccc1`, at Prostaglandin E synthase [1], the half-inhibitory concentration (IC50) came out at 19400 nM.
Take `Cc1ccc2[nH]c3c(c2c1)CCC/C3=N\N=C1/CCCc2c1[nH]c1ccc(C)cc21`: the IC50 at Prostaglandin E synthase [2] was greater than 200 µM; on Prostaglandin E synthase [1], 5000 nM.
As for `CCn1c(CNc2ccc(C)cc2C)nnc1SCC(=O)c1ccc(C)cc1`, the IC50 at Prostaglandin E synthase [1] came to 7500 nM.
On the same count and under the same terms, the same measure for `Cc1[nH]c2ccccc2c1C(=O)C(C)Sc1nnc(-c2ccccc2)c(-c2ccccc2)n1` (stereo not given): 2100 nM; for `Cc1ccc(C)c(NC(=O)CSc2nnc(CNc3c(C)cccc3C)n2C)c1`: 3600 nM.
Regarding `Cc1ccc(-c2nnc(SCC(=O)c3ccc(CC(N)=O)s3)nc2-c2ccc(C)cc2)cc1`, the IC50 at Prostaglandin E synthase [1] worked out at 640 nM.
In the case of `O=C(CSc1nnc(-c2ccccc2)c(-c2ccccc2)n1)c1ccccc1`, the IC50 at Prostaglandin E synthase [1] came out at 2500 nM.
With `Cc1cccc(C)c1NCc1nnc(SCC(=O)Nc2ccc(F)cc2)n1-c1ccccc1`, the IC50 at Prostaglandin E synthase [1] was found to be 9200 nM.
Still for that read-out and setting: the same measure for `O=C(CSc1nc(-c2ccccc2)c(-c2ccccc2)[nH]1)c1ccccc1`: 10400 nM.
Same read-out and setting: the same measure for `Cc1ccc([N+](=O)[O-])cc1NC(=O)CSc1nnc(CNc2ccc(Cl)cc2)n1C`: 33 nM.
`C/C(=N\NC(=O)c1ccc([N+](=O)[O-])c(C)c1)c1cccc(NC(=O)COc2ccc(Cl)cc2Cl)c1`: the half-inhibitory concentration (IC50) on Prostaglandin E synthase [2] was 66 µM; at Prostaglandin E synthase [1] it was 57 nM.
Take `O=C(COC(=O)c1ccc2c(c1)C(=O)N(c1ccc(Oc3ccccc3)cc1)C2=O)c1ccc(Br)cc1`: the results for the IC50 on Prostaglandin E synthase [2] and at Prostaglandin E synthase [1] were 200 µM and 1700 nM, respectively.
Take `Cc1ccc([N+](=O)[O-])cc1NC(=O)CSc1nnc(CNC(=O)COc2c(C)cccc2C)n1C`: on Prostaglandin E synthase [1], the IC50 is 710 nM.
`O=C(N/N=C/c1ccc([N+](=O)[O-])cc1)c1cc(OCc2ccccc2)c(OCc2ccccc2)c(OCc2ccccc2)c1`: the half-maximal inhibitory concentration (IC50) on Prostaglandin E synthase [2] came out at 200 µM; at Prostaglandin E synthase [1], 100 nM.
Turning to `C=CCn1c(CNc2c(C)cccc2C)nnc1SCC(=O)Nc1ccccc1C`, the IC50 at Prostaglandin E synthase [1] was 12600 nM.
As for `C=CCSc1nnc2c(n1)OC(c1ccc(-c3cccc([N+](=O)[O-])c3)o1)Nc1ccccc1-2` (stereo not given), the IC50 is greater than 200 µM on Prostaglandin E synthase [2] and 1600 nM at Prostaglandin E synthase [1].
Consider `CC(C)(C)C(=O)CSc1nnc(-c2ccccc2)c(-c2ccccc2)n1`, for which, at Prostaglandin E synthase [1], the IC50 came out at 17800 nM.
Still for that read-out and setting: for `O=C(CSc1nnc(-c2ccccc2)c(-c2ccccc2)n1)C12CC3CC(CC(C3)C1)C2` the value was 13900 nM; for `Cc1ccc(N2CCn3c(SCC(=O)Nc4cc(C)ccc4C)nnc32)cc1`, greater than 100000 nM.
Take `COc1ccc(CN2C(=O)/C(=C/c3ccc(OCc4ccc([N+](=O)[O-])cc4)c(Br)c3)S/C2=N\c2ccccc2)cc1`: the IC50 at Prostaglandin E synthase [2] is 120 µM; on Prostaglandin E synthase [1], 38 nM.
As to `COc1ccc(-c2nnc(SCC(=O)Nc3ccc(Cl)cc3)nc2-c2ccc(OC)cc2)cc1`, the IC50 on Prostaglandin E synthase [1] is 3100 nM.
On to `CCOC(=O)c1ccc(NC(=O)CSc2nnc(CNc3c(C)cccc3C)n2C)cc1`, for which the IC50 at Prostaglandin E synthase [1] was determined as 5400 nM.
For `O=C(CSc1nnc(-c2ccccc2)c(-c2ccccc2)n1)c1cccs1`, the IC50 on Prostaglandin E synthase [1] turned out to be 9600 nM.
In the case of `Cc1cc(C)c2oc(-c3ccc(C)c(NC(=O)c4cccc([N+](=O)[O-])c4)c3)nc2c1`, the inhibition was less than 1% in assay [3] and 30% in assay [4]. The values for the IC50 on Prostaglandin E synthase [2] and on Prostaglandin E synthase [1] were 6.2 µM and 4.6 nM, respectively.
Consider `Cc1ccc(Cl)c(NC(=O)CSc2nnc(CNc3c(C)cccc3C)n2C)c1`, for which the IC50 at Prostaglandin E synthase [1] is 200 nM.
Take `Cc1ccc(C(=O)O)cc1-c1ccc(/C=C2\SC(=O)N(CC(=O)Nc3ccccc3)C2=O)o1`: the IC50 at Prostaglandin E synthase [2] was 160 µM; at Prostaglandin E synthase [1], 1200 nM.
Consider `Cc1ccc([N+](=O)[O-])cc1NC(=O)CSc1nnc(CSCc2ccccc2)n1C`, for which the IC50 at Prostaglandin E synthase [1] was determined as 240 nM.
On the same count and under the same terms, the same measure for `Clc1ccc(CSc2nnc(-c3ccccc3)c(-c3ccccc3)n2)cc1`: greater than 100000 nM; for `CCCCCCCSc1nnc(-c2ccc(OC)cc2)c(-c2ccc(OC)cc2)n1`: 45400 nM.
For the compound `CCn1c2ccccc2c2cc(-c3cc(C(=O)O)c4c(ccc5ccccc54)n3)ccc21`, the concentration for half-maximal inhibition (IC50) on Prostaglandin E synthase [2] is greater than 200 µM; on Prostaglandin E synthase [1] it was 100 nM.

In general, IC50 refers to the concentration that gives 50% inhibition. One may read the inhibition as the change of the read-out against control, counted positive when it falls.
